From ChEMBL document CHEMBL3997850 (ACS Med Chem Lett, 2017) come the findings set out here.

The term half-life denotes the time needed for the level to fall by half in the phase considered. What is called AUC is the area under the concentration-time curve, a measure of exposure. In general, bioavailability refers to the share of a dose that reaches the circulation, judged against a reference dose that is usually intravenous.

A short description of data set [1]: Half life in beagle dog at 5 mg/kg, iv by LC/MS/MS analysis. Type of data set: ADME, organism-based, Canis lupus familiaris. As to conditions: in vivo. An outline of the steps: (§1)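 Male beagle dogs dosed 5 mg/kg IV in 10% DMAC in saline or 10 mg/kg oral in 5% DMAC in 0.5% methylcellulose. EDTA blood taken from pre-dose to 24 h and spun to plasma. Plasma proteins precipitated with acetonitrile, then LC/MS/MS (linear 2–10000 nM, 0.1 mL plasma). Parameters derived by non-compartmental analysis.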

Data set [2] concerns the target Voltage-gated inwardly rectifying potassium channel KCNH2 (Homo sapiens, UniProt Q12809). In words: Inhibition of human ERG by patch clamp method. (In general: Patch clamp records ionic current or voltage across a cell membrane.)
Data set [3] has as its system Mus musculus. As to the kind of experiment: Toxicity in mouse up to 2000 mg/kg/day after 28 days by clinical pathology test. It counts as organism-based. As to conditions: in vivo, 672 h.
In data set [4] the test system is Canis familiaris. As to the kind of experiment: Toxicity in dog up to 500 mg/kg/day after 28 days by clinical pathology test. It counts as organism-based, Canis lupus familiaris. Particulars: in vivo, 672 h.
The nature of data set [5]: AUC in mouse CT26 cells allografted immunocompetent Balb/c mouse model at 30 mg/kg, po by LC/MS/MS analysis. It counts as ADME, organism-based. Particulars: in vivo.
Data set [6] deals with Cytochrome P450 2D6 (Homo sapiens, UniProt P10635). As to the kind of experiment: Inhibition of recombinant human CYP2D6 assessed as decrease in hydroxylation of 7-methoxy-4-methylcoumarin by fluorimetric method. It counts as ADME. Particulars: recombinant enzyme. The procedure, abridged:
(§2)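 Recombinant human isozymes with substrate at Km concentration: CYP2C9 with 7-methoxy-4-(trifluoromethyl)coumarin, CYP2D6 with 7-methoxy-4-methylcoumarin. Hydroxylation read fluorimetrically, inhibitor 0–25 µM.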

Data set [7] in a line: Clearance in cynomolgus monkey at 4 mg/kg, iv or 10 mg/kg, po by LC/MS/MS analysis. Type of data set: ADME, organism-based, Macaca fascicularis. Particulars: in vivo. The procedure, abridged:
(§3)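 Male cynomolgus monkeys given 4 mg/kg IV (5% DMAC, 40% propylene glycol in saline) or 10 mg/kg orally (0.5% methylcellulose). EDTA plasma collected pre-dose through 24 h. Acetonitrile protein precipitation, then LC/MS/MS quantification, linear 2–10000 nM. PK parameters by standard non-compartmental methods.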

A short description of data set [8]: Clearance in beagle dog at 5 mg/kg, iv or 10 mg/kg, po by LC/MS/MS analysis. As to conditions: in vivo. Type of data set: ADME, organism-based, Canis lupus familiaris. The procedure, abridged:
as §1

Data set [9] in a line: Half life in cynomolgus monkey at 4 mg/kg, iv by LC/MS/MS analysis. As to conditions: in vivo. It counts as ADME, organism-based, Macaca fascicularis. An outline of the steps:
as §3

Data set [10] can be described thus: Half life in rat at 5 mg/kg, po by LC/MS/MS analysis. It counts as ADME, organism-based. As to conditions: in vivo. An outline of the steps: (§4)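 Male rats, 5 mg/kg IV in 10% DMAC/saline or 5 mg/kg oral in 0.5% aqueous methylcellulose. Plasma (EDTA) sampled pre-dose to 24 h. Quantified by acetonitrile precipitation and LC/MS/MS (2–10000 nM range, 0.1 mL). Non-compartmental analysis of concentration–time data.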

Data set [11] in a line: Oral bioavailability in cynomolgus monkey at 10 mg/kg by LC/MS/MS analysis. Type of data set: ADME, organism-based, Macaca fascicularis. As to conditions: in vivo. The procedure, abridged:
as §3

Data set [12] deals with T1, Cytochrome P450 1A2 (Homo sapiens, UniProt P05177).
T1 sequence (P05177 whole entry): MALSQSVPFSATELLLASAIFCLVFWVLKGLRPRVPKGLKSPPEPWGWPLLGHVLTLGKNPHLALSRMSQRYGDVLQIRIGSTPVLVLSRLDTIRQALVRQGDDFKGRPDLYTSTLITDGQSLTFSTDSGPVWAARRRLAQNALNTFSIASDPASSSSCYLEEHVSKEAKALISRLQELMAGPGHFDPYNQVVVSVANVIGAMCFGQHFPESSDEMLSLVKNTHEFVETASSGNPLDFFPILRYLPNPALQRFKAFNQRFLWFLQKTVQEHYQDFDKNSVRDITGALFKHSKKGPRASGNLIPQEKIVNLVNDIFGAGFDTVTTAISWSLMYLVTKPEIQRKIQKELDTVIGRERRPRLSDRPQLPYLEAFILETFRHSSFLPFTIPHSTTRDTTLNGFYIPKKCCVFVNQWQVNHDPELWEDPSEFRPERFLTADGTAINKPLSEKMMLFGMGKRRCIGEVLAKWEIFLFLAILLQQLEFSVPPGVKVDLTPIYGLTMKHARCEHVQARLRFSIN
In words: Inhibition of recombinant human CYP1A2 assessed as decrease in hydroxylation of 7-benzyloxy-4-trifluoromethyl-coumarin by fluorescence assay. As to conditions: recombinant enzyme. It counts as ADME. An outline of the steps:
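Recombinant human CYP1A2 or CYP3A4 with 7-benzyloxy-4-trifluoromethyl-coumarin at Km concentration; hydroxylation read by fluorescence. Inhibitor tested at 0–25 µM.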

The test system of data set [13] is Canis familiaris. As to the kind of experiment: Toxicity in dog assessed as effect on food consumption up to 500 mg/kg/day after 28 days. Type of data set: organism-based, Canis lupus familiaris. As to conditions: in vivo, 672 h.
The subject of data set [14] is Mus musculus. In words: Toxicity in mouse assessed as change in body weight up to 2000 mg/kg/day after 28 days. It counts as organism-based. Particulars: in vivo, 672 h.
Data set [15] is described as follows: Volume of distribution at steady state in cynomolgus monkey at 4 mg/kg, iv or 10 mg/kg, po by LC/MS/MS analysis. Type of data set: ADME, organism-based, Macaca fascicularis. As to conditions: in vivo, read-out: Vdss. An outline of the steps: as §3
The target in data set [16] is Cytochrome P450 2C9 (Homo sapiens, UniProt P11712). As to the kind of experiment: Inhibition of recombinant human CYP2C9 assessed as decrease in hydroxylation of 7-methoxy-4-(trifluoromethyl)-coumarin by fluorimetric method. Type of data set: ADME. Particulars: recombinant enzyme. The procedure, abridged: as §2
Data set [17] relates to Canis familiaris. As to the kind of experiment: AUC in beagle dog at 5 mg/kg, iv or 10 mg/kg, po by LC/MS/MS analysis. Type of data set: ADME, organism-based, Canis lupus familiaris. As to conditions: in vivo. An outline of the steps:
as §1

Data set [18] is described as follows: Volume of distribution at steady state in rat at 5 mg/kg, iv or 5 mg/kg, po by LC/MS/MS analysis. Type of data set: ADME, organism-based. Particulars: in vivo, read-out: Vdss. An outline of the steps: as §4
Data set [19] concerns Mus musculus. In words: Toxicity in mouse up to 2000 mg/kg/day after 28 days by histopathology test. Type of data set: organism-based. Particulars: in vivo, 672 h.
Data set [20] can be described thus: Half life in cynomolgus monkey at 10 mg/kg, po by LC/MS/MS analysis. It counts as ADME, organism-based, Macaca fascicularis. As to conditions: in vivo. The procedure, abridged: as §3
Data set [21] has as its system Liver. As to the kind of experiment: Intrinsic clearance in rat hepatic S9 fraction at 5 uM in presence of UDPGA measured over 30 mins by LC/MS analysis. Particulars: s9, 0.5 h. It counts as ADME.
Data set [22] is described as follows: Oral bioavailability in rat at 5 mg/kg by LC/MS/MS analysis. Particulars: in vivo. Type of data set: ADME, organism-based. An outline of the steps:
as §4

Data set [23] can be described thus: Clearance in rat at 5 mg/kg, iv or 5 mg/kg, po by LC/MS/MS analysis. Type of data set: ADME, organism-based. As to conditions: in vivo. The procedure, abridged: as §4

Sequence of Cytochrome P450 2D6 (P10635 whole entry): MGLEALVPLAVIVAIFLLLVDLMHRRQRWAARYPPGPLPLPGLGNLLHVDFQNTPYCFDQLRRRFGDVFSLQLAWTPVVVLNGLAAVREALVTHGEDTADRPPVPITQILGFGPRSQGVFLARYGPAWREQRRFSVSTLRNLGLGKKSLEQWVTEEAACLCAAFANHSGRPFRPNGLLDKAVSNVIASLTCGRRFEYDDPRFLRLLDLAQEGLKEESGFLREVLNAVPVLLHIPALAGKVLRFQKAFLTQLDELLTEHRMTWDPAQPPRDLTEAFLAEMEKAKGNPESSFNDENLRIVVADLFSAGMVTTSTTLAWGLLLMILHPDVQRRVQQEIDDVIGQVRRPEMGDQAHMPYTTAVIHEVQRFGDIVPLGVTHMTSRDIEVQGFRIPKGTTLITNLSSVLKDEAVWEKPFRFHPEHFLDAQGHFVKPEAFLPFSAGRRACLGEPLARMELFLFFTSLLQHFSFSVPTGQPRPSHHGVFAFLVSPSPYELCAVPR
Sequence of Voltage-gated inwardly rectifying potassium channel KCNH2 (Q12809 whole entry): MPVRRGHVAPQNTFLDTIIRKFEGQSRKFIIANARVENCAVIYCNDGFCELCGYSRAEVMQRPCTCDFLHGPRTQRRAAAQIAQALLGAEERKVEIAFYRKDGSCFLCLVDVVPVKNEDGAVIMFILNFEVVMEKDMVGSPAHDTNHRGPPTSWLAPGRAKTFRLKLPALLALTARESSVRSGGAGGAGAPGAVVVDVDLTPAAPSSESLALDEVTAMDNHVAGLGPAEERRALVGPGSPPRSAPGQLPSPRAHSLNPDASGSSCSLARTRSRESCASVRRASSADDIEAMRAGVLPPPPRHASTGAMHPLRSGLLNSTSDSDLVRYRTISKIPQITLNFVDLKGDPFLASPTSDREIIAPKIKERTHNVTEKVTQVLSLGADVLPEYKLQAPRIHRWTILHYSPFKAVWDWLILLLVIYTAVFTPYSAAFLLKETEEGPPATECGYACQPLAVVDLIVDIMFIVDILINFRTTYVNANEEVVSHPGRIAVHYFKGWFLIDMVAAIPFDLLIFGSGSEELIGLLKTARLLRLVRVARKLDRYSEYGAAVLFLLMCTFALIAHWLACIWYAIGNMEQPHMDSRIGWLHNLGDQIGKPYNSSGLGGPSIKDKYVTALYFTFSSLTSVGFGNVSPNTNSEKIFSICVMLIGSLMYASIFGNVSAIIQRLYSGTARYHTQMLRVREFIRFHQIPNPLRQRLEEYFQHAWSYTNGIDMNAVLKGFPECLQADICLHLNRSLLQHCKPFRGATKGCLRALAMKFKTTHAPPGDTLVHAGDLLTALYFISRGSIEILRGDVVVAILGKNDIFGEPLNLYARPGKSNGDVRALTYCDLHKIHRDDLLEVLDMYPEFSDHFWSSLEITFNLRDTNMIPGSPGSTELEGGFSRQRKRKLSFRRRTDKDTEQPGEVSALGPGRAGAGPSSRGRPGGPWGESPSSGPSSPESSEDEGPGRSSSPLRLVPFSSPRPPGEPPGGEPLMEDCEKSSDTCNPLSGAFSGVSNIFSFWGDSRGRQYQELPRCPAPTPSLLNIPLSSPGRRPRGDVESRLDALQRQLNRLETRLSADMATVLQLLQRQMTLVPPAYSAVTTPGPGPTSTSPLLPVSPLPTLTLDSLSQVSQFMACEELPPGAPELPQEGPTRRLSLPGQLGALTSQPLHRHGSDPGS
Sequence of Cytochrome P450 2C9 (P11712 whole entry): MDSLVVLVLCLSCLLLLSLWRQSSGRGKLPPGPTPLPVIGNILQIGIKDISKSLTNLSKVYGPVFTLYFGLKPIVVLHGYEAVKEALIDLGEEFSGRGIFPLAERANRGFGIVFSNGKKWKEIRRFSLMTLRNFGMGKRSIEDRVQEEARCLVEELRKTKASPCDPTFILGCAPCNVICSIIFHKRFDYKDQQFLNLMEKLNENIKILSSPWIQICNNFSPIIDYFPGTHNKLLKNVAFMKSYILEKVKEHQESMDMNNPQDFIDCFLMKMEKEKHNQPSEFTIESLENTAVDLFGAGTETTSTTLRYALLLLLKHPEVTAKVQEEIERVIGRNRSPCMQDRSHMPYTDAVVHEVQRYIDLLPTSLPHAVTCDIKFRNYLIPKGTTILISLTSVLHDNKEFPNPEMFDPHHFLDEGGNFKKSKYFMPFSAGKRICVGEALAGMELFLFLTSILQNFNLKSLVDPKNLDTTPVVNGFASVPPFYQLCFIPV

For the compound `NS(=O)(=O)NCCNc1nonc1C(=NO)Nc1ccc(F)c(Br)c1` [EPACADOSTAT], the half-life in data set [1] was 3.1 h; in data set [9], 3.3 h; in [10] it was 2.2 h; in data set [20], 2.7 h. The “inhibition (INH)” value in [2], in data set [6], in data set [12] and in data set [16] was “Not Active” throughout. Also, the Activity result in [3], in [4], in [13], in data set [14] and in [19] was “Non-Toxic” in each case. Further, the area under the curve (AUC) in data set [5] was determined as 15 µM·h; in [17], 29 µM·h. Also, the clearance in data set [7] is 0.8 L/h/kg; in [8] it was 0.5 L/h/kg; in data set [23], 1.1 L/h/kg. Besides, the values for the bioavailability in data set [11] and in data set [22] were 33% and 11%, respectively. Also, the Vd was 1.8 L/kg in data set [15] and 2 L/kg in [18]. In [21], the CLH came out at 0.4 L/h/kg.
